Experimental data: ChEMBL document CHEMBL4130635, “2,4-Diaminoquinazolines as Dual Toll-like Receptor (TLR) 7/8 Modulators for the Treatment of Hepatitis B Virus” (J Med Chem, 2018)
Activity calls are given as the source filed them. The calls are words filed in the database; no cut-off is given here.

Experiments:
[1] = Protein binding in cynomolgus monkey plasma fraction at 5 uM after 4.5 hrs LC-MS/MS-based rapid equilibrium dialysis method; assay type: ADME, cell-free, Macaca fascicularis; conditions: read-out: PPB (converted)
[2] = Inhibition of CYP450 (unknown origin); assay type: ADME; conditions: human
Plasma [3] = experiment: Upregulation of IP-10 mRNA expression levels in C57BL/6J mouse plasma at 10 mg/kg, po by RT-qPCR analysis (reference value: 1); assay type: functional
Cynomolgus monkey [4] = experiment: Effect on cytokine profile in cynomolgus monkey plasma assessed as IL-12P70 levels at 1 mg/kg, po after 24 hrs by Luminex assay (reference value: 2.17 pg/ml); assay type: functional, organism-based; conditions: Macaca fascicularis
Method in brief: (§1)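 Healthy cynomolgus monkeys given single oral doses of 1, 3, 9 and 30 mg/kg, with a 2-week wash-out planned between doses. Systemic cytokine levels in plasma were sampled at 0.5, 1, 2, 4, 9 and 24 h postdose.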

[5] = molecular target: T1, TLR7 and TLR8 (Homo sapiens) (UniProt Q9NYK1+Q9NR97); experiment: Agonist activity at TLR7/8 in human PBMCs co-cultured with primary human hepatocytes infected with HBV genotype C for 12 days assessed as increase in fractalkine sCD40L levels up to 5 uM measured after 42 days
Liver [6] = experiment: Upregulation of IP-10 mRNA expression levels in C57BL/6J mouse liver at 3 mg/kg, po by RT-qPCR analysis (reference value: 1); assay type: functional
[7] = molecular target: T1, TLR7 and TLR8 (Homo sapiens); experiment: Agonist activity at TLR7/8 in human PBMCs co-cultured with primary human hepatocytes infected with HBV genotype C for 12 days assessed as increase in MCP1 levels up to 5 uM measured after 42 days
Cynomolgus monkey [8] = experiment: Induction of ISG response in cynomolgus monkey plasma assessed as upregulation of Isg15 mRNA expression at 30 mg/kg, po after 24 hrs by Fluidigm RT-qPCR analysis (reference value: 1); assay type: functional, Macaca fascicularis
Method in brief: (§2)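 Cynomolgus monkeys, single oral doses of 1, 3, 9 and 30 mg/kg with a planned 2-week wash-out between doses. Systemic ISG (ISG15, Mx1, OAS1) mRNA was measured by Fluidigm RT-qPCR at 1, 2, 4, 8 and 24 h postdose.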

Liver [9] = experiment: Effect on cytokine profile in C57BL/6J mouse liver assessed as IL-12p70 levels at 30 mg/kg, po by multiplex assay (reference value: 5 pg/g); assay type: functional
Method in brief: (§3)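 Single oral gavage in 20% HP-β-CD to healthy C57BL/6 mice, groups of 15 at 0.3, 1, 3, 10 or 30 mg/kg. Three mice per group sacrificed at 0.5, 1, 2, 4 or 7 h. Plasma and liver cytokines by multiplex, maximum level reported, rounded to nearest multiple of 5.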

Liver [10] = experiment: Induction of IFNalpha levels in C57BL/6J mouse liver at 30 mg/kg, po by ELISA (reference value: 30 pg/g); assay type: functional
Liver [11] = experiment: Induction of IFNalpha levels in C57BL/6J mouse liver at 3 mg/kg, po by ELISA (reference value: 30 pg/g); assay type: functional
[12] = Protein binding in rat plasma fraction at 5 uM after 4.5 hrs LC-MS/MS-based rapid equilibrium dialysis method; assay type: ADME, cell-free; conditions: read-out: PPB (converted)
[13] = Absolute bioavailability in cynomolgus monkey at 1 to 30 mg/kg; assay type: ADME, organism-based, Macaca fascicularis; conditions: in vivo
[14] = system: Toll-like receptor 7/8 (Homo sapiens); experiment: Agonist activity at TLR7/8 in human PBMCs assessed as decrease in intracellular HBV RNA levels in human hepatocytes infected with HBV genotype C for 12 days followed by exposure to conditioned supernatant from up to 5 uM compound treated PBMCs measured after 42 days
Liver [15] = experiment: Proinflammatory activity in C57BL/6J mouse liver assessed as TNFalpha levels at 1 mg/kg, po by multiplex assay (reference value: 15 pg/g); assay type: functional, organism-based
Cynomolgus monkey [16] = experiment: Activation of monocytes in cynomolgus monkey plasma assessed as upregulation of MIP1 levels at 30 mg/kg, po after 24 hrs by Luminex assay (reference value: 37 pg/ml); assay type: functional, Macaca fascicularis
[17] = molecular target: T1, TLR7 and TLR8 (Homo sapiens); experiment: Agonist activity at TLR7/8 in human PBMCs co-cultured with primary human hepatocytes infected with HBV genotype C for 12 days assessed as increase in IL-10 levels up to 5 uM measured after 42 days
Cynomolgus monkey [18] = experiment: Induction of G-CSF in cynomolgus monkey plasma at 30 mg/kg, po after 24 hrs by Luminex assay (reference value: 85 pg/ml); assay type: functional, Macaca fascicularis; method in brief: as §1
Liver [19] = experiment: Proinflammatory activity in C57BL/6J mouse liver assessed as IL-1beta levels at 1 mg/kg, po by multiplex assay; assay type: functional
[20] = AUC (0 to last) in C57BL/6J mouse plasma at 30 mg/kg, po by LC-MS analysis; assay type: ADME, organism-based; parameters: dose 30 mg/kg, time 0 - last, route oral
Method in brief: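 Healthy C57BL/6 mice were dosed once by mouth at 0.3, 1, 3, 10 or 30 mg/kg in 20% HP-β-CD, in groups of 15 per dose. Three mice per group were sacrificed at 0.5, 1, 2, 4 or 7 h, and plasma and liver compound levels were measured by LC–MS. Values were rounded to whole numbers.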

Cynomolgus monkey [21] = experiment: Induction of ISG response in cynomolgus monkey plasma assessed as upregulation of Mx1 mRNA expression at 3 mg/kg, po after 24 hrs by Fluidigm RT-qPCR analysis (reference value: 1); assay type: functional, Macaca fascicularis; method in brief: as §2
Liver [22] = experiment: Effect on cytokine profile in C57BL/6J mouse liver assessed as IL-12p70 levels at 1 mg/kg, po by multiplex assay (reference value: 5 pg/g); assay type: functional, organism-based; method in brief: as §3
Plasma [23] = experiment: Effect on cytokine profile in C57BL/6J mouse plasma assessed as IFNgamma levels at 0.3 mg/kg, po by multiplex assay; assay type: functional, organism-based; method in brief: as §3
[24] = molecular target: Voltage-gated inwardly rectifying potassium channel KCNH2 (Homo sapiens, UniProt Q12809); experiment: Inhibition of radioligand binding to human ERG expressed in HEK293 cell membranes by scintillation counting method
Cynomolgus monkey [25] = experiment: Induction of IFNalpha levels in cynomolgus monkey plasma at 1 mg/kg, po after 24 hrs by ELISA; assay type: functional, Macaca fascicularis; method in brief: as §1
[26] = Intrinsic clearance in cynomolgus monkey liver microsomes assessed per mg protein at 1 uM up to 60 mins; assay type: ADME, Macaca fascicularis, microsome; conditions: read-out: CLH
Method in brief: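 Cynomolgus monkey liver microsomes at 1 mg/mL microsomal protein, incubated at 37 °C with 1 μM test compound. Serial samples taken at intervals up to 60 min and analysed for remaining compound concentration to derive intrinsic clearance, expressed as (μL/min)/mg protein and rounded to the nearest whole number.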

[27] = AUC (0 to last) in cynomolgus monkey plasma at 3 mg/kg, po by LC-MS analysis; assay type: ADME, organism-based, Macaca fascicularis; parameters: dose 3 mg/kg, time 0 - last, route oral
Method in brief: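 Healthy cynomolgus monkeys received single oral doses of 1, 3, 9 and 30 mg/kg, with a 2-week wash-out between doses. Systemic compound concentrations were measured by LC–MS at 0.25, 0.5, 1, 2, 4, 8 and 24 h postdose.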

Plasma [28] = experiment: Induction of IFNalpha levels in C57BL/6J mouse plasma at 10 mg/kg, po by ELISA; assay type: functional
Plasma [29] = experiment: Anti-inflammatory activity in C57BL/6J mouse plasma assessed as IL-10 levels at 1 mg/kg, po by multiplex assay (reference value: 120 pg/ml); assay type: functional; method in brief: as §3

T1 sequence (Q9NR97 whole entry, looked up): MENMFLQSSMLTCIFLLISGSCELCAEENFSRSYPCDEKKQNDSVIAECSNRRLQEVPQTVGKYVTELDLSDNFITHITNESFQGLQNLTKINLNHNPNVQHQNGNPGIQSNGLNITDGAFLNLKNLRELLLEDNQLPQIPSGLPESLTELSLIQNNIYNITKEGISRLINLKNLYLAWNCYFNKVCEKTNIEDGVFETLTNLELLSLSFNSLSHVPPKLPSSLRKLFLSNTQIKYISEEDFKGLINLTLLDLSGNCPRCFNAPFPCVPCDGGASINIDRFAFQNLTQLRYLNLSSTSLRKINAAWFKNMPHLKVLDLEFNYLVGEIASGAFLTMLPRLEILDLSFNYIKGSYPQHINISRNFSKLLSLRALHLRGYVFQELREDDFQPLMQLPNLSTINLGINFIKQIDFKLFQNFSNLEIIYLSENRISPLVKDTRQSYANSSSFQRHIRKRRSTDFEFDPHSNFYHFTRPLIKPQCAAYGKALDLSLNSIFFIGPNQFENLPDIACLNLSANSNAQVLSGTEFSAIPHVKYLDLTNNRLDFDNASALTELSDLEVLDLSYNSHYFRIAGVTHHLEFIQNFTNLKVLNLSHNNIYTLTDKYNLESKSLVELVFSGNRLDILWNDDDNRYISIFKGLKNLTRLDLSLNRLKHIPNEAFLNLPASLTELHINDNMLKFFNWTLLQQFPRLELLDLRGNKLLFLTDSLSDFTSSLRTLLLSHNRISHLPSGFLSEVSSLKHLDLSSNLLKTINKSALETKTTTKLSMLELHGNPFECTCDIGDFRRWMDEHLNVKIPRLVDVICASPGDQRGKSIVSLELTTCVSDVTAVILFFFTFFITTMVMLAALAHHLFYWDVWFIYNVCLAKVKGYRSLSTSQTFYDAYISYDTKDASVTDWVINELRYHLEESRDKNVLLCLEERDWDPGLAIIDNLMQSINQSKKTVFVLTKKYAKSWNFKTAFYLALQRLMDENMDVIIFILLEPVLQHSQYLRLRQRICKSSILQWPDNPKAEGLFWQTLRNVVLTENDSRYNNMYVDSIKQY
T1 sequence (Q9NYK1 whole entry, looked up): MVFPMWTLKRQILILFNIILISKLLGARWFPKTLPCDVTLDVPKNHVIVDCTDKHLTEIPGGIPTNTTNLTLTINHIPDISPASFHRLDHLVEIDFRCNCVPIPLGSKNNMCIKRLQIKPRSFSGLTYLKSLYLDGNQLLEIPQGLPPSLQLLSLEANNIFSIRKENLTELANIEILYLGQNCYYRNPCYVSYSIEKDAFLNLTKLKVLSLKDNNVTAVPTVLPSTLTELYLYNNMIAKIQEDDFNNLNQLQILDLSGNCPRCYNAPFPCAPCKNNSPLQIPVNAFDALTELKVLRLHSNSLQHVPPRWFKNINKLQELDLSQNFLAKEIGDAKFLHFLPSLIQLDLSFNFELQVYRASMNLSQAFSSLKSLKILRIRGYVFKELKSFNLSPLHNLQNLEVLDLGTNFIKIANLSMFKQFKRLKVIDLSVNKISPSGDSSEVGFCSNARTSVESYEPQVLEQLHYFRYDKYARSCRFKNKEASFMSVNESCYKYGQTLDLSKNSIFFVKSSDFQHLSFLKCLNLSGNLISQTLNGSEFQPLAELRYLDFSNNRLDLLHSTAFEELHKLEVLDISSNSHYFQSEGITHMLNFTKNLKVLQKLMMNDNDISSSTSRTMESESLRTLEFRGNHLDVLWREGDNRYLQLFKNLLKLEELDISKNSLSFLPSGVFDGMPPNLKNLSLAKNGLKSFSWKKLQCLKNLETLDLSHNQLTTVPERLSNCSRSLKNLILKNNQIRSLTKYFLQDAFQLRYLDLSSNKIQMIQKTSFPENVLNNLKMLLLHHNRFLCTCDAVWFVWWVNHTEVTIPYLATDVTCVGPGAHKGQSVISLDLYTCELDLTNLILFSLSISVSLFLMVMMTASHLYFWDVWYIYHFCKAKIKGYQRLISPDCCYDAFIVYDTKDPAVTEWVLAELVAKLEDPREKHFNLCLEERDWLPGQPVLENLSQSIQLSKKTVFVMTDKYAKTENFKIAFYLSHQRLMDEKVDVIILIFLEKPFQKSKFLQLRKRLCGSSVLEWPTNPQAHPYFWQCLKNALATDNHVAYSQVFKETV
Voltage-gated inwardly rectifying potassium channel KCNH2, sequence (Q12809 whole entry): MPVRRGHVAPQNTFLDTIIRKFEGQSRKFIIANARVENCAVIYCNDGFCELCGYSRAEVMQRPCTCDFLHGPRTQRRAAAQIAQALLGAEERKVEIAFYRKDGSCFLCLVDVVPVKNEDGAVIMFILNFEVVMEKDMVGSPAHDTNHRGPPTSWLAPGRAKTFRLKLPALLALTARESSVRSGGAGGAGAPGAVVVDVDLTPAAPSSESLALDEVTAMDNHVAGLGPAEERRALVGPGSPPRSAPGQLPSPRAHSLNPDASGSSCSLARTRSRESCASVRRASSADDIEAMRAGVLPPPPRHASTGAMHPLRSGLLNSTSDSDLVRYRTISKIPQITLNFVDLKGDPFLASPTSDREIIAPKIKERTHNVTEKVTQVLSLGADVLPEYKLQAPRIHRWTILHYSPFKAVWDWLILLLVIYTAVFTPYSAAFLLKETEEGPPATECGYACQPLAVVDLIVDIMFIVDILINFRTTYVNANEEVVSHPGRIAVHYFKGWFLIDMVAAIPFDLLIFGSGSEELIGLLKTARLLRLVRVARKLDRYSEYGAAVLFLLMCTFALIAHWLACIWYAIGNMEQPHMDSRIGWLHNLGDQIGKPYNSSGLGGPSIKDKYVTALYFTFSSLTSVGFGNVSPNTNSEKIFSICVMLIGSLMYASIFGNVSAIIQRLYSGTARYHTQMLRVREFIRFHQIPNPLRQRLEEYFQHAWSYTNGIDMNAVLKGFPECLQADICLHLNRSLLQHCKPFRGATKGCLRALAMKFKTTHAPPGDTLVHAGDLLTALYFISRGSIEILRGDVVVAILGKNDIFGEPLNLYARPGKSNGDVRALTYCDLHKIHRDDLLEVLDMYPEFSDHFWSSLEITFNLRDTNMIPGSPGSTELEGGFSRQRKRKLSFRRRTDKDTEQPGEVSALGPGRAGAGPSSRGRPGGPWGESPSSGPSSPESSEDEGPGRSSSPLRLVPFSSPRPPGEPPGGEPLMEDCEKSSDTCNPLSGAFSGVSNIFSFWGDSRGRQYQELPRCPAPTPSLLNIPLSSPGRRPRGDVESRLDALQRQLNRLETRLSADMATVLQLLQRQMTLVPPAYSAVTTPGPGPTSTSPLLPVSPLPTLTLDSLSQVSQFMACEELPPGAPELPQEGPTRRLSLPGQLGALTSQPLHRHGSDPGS

Q: What does the source list for `CCC[C@@H](CCO)Nc1nc(N)nc2c(F)cccc12`?
A: fraction unbound at 4.5 h, 5 µM [1]: 0.46; inhibition (INH) [2]: Not Active; fold change (FC) (Plasma [3]): 2875; Activity (Cynomolgus monkey [4]): Below limit of detection; Activity [5]: Active; fold change (FC) (Liver [6]): 845; Activity [7]: Active; fold change (FC) (Cynomolgus monkey [8]): 285; Activity (Liver [9]): 2340 pg/g; Activity (Liver [10]): 955 pg/g; Activity (Liver [11]): 765 pg/g; fraction unbound at 4.5 h, 5 µM [12]: 0.47; bioavailability [13]: < 11%; Activity [14]: Active; Activity (Liver [15]): Below limit of detection; Activity (Cynomolgus monkey [16]): 560 pg/mL; Activity [17]: Active; Activity (Cynomolgus monkey [18]): 1135 pg/mL; Activity (Liver [19]): 16445 pg/g; AUC(0-t) [20]: 679 ng·h/mL; fold change (FC) (Cynomolgus monkey [21]): 50; Activity (Liver [22]): Below limit of detection; Activity (Plasma [23]): Below limit of detection; IC50 [24]: > 10 µM; Activity (Cynomolgus monkey [25]): 3465 pg/mL; microsomal CLint at 1 µM [26]: 16 µL/min/mg; AUC(0-t) [27]: 383 ng·h/mL; Activity (Plasma [28]): >3200 pg/mL; Activity (Plasma [29]): 485 pg/mL
